Sampled rows, rich in hits. Any-hit rate of the full collection: about 2.4%.
Calb FLC – affects C. albicans growth with fluconazole. C. albicans CaCi-2 (fluconazole-resistant clinical isolate) + fluconazole, Alamar Blue growth, 48 h. growth inhibition, % (concentration not given with the values). 300,000 tested, 0.57% active;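 active means growth inhibition above about 58% in most replicates, limit read from the data, passing the limit was not always enough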;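 further: all wells also contain fluconazole at 8 µg/ml as a sub-toxic cotreatment; 0% = median of DMSO wells and 100% = median of geldanamycin control wells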
m5-HT2A agonist – activates the mouse 5-HT2A serotonin receptor; P35363; CHO-K1 mHTR2A beta-arrestin complementation, luminescence; percent of 30 µM serotonin response; activation, % at 7.6 µM; 360,000 tested, 0.66% active; AID 624169;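 active means activation above a run cutoff, the mean activation of all tested compounds plus 3 SD, cut at about 14% in these data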;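 further: 0% = plate median of compound wells and 100% = 30 µM serotonin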
SR-BI uptake up – enhances SR-BI lipid uptake from DiI-HDL. activation, % at 12.5 µM. 320,000 tested, 0.096% active. CHO ldlA[mSR-BI] cells, DiI-HDL uptake fluorescence, 3 h; 100 = double the neutral-control signal;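 active means mean replicate activation of at least 60% and every replicate at or above 60%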;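 further: 0% = median plate neutral-control signal and 100% = twice that signal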
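Assay system: LDL receptor-deficient CHO ldlA cells overexpressing murine SR-BI / Medium: BSA-supplemented, HEPES-buffered Ham's F12, pH 7.4 / Probe or stimulus: DiI-labelled HDL at 10 µg/mL final / Timing: compound with DiI-HDL co-incubation, 3 h at 37 °C / Technique: bottom-read cell fluorescence after medium removal, ex 550/em 595 nm / Measure: HDL uptake via cellular fluorescence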
Ins promoter up – MIN6 insulin promoter up-regulation; MIN6 insulin promoter-GFP reporter, high-content imaging; stronger effect = higher value; 190,000 tested, 0.3% active; z-score at 5 µM;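 active means z-score above 3 at 5 µM with at least 500 cells counted in the well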
beta cell repl – inducers of beta-cell replication in MIN6 cells. AID 2380. 330,000 tested, 0.29% active. proliferation, % at 10 µM. MIN6 cells proliferation, ATPlite luminescence, 48 h; cells starved in 0.2% serum; 100% = growth in 10% serum;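 active means compounds whose signal lies at least 3.5 SD above the mean of all wells on their plate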;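 further: 0% = DMSO-treated cells in low-serum medium and 100% = 10% serum control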
SR-BI HDL uptake – mouse SR-BI HDL lipid transfer inhibition | Q61009 | ldlA[mSR-BI] CHO cells, DiI-HDL uptake fluorescence, 3 h | inhibition, % at 12.5 µM | 320,000 tested, 0.96% active;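 active means mean replicate inhibition of at least 70% and a set share of replicates each scoring 70 or more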;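 further: 0% = median of neutral control wells and 100% = median of positive control wells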
Target sequence (Q61009 whole entry, looked up): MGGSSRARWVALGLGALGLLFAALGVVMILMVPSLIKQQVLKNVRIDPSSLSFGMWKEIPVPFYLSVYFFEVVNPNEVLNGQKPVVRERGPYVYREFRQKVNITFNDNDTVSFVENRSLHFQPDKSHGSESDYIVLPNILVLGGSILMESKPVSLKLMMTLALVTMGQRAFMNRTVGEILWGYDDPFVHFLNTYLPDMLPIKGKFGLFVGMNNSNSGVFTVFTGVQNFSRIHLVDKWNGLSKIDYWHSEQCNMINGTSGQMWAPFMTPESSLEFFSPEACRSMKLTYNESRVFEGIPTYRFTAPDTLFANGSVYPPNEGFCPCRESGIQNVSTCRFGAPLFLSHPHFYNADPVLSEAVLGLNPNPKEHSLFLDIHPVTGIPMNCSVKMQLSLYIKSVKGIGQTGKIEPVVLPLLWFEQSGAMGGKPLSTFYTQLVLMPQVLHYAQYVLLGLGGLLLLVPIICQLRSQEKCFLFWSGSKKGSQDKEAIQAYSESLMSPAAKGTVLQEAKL
The depositor's hits bear a star; ? = inconclusive; . = no result shown.

SMILES	Calb FLC	m5-HT2A agonist	SR-BI uptake up	Ins promoter up	beta cell repl	SR-BI HDL uptake
O=c1[nH]cnc(O)c1C(c1ccc([N+](=O)[O-])cc1)c1c(O)nc[nH]c1=O	6.5	1.0	-5.9	.	-0.1	5.9
COc1ccc(N2CCN(Cc3nc(N)nc(N4CCCc5ccccc54)n3)CC2)cc1	4.1	9.3	14.9	-0.14	-1.3	-14.9
CC(C)c1ccc(NC(=O)Cc2cn(C)c3ccccc23)cc1	114.1*	-5.0	8.2	.	-4.0	-8.2
COc1ccc(NC(=O)c2ccc(CNS(=O)(=O)c3cccc(OC)c3)cc2)cc1	-2.7	4.6	-53.7	0.3	0.0	53.7
CC(=O)c1cccc(NC(=O)c2cc(-n3cnnc3)ccc2Cl)c1	12.4	0.4	8.9	1.29	-1.1	-8.9
Cc1noc(C)c1CSCC(=O)Oc1ccc(N(C)S(=O)(=O)c2ccc(Cl)cc2)cc1	0.1	3.5	6.9	.	-1.6	-6.9
CCN(C(=O)CSc1nnc(SC(C)C)s1)C1CCS(=O)(=O)C1 (configuration not stated)	.	10.8	5.3	.	-4.6	-5.3
COc1ccccc1NC(=O)CN1CCN(c2ccccc2OC)CC1	62.8*	0.0	-15.5	-0.71	0.5	15.5
CC1(C(=O)NS(=O)(=O)c2ccc(Cl)cc2)CCN1C(=O)Cc1ccsc1 (configuration not stated)	.	3.3	.	.	.	.
O=C1NN(c2ccc(Br)cc2)C(=O)/C1=C\c1ccc(O)cc1O	98.0*	7.5	5.4	.	-2.2	-5.4
COC(=O)C[C@H]1CC[C@@H](NC(=O)Nc2c(C)noc2C)[C@@H](CO)O1	.	3.7	.	.	.	.
COc1cc2c(cc1NC(=O)C(c1ccccc1)c1ccccc1)CCCC2	0.9	-3.9	-47.3	.	-1.9	47.3
CC(=O)Nc1ccc2c(c1)Cc1ccc(Cl)cc1-2	.	-7.2	-74.4	.	.	74.4*
CCN(CC(=O)Nc1c(F)cccc1F)C(=O)C1(c2ccccc2)CC1	-0.2	-0.4	17.6	.	0.9	-17.6
CCOC(=O)CNC(=S)N(CCCN1CCN(C)CC1)Cc1cccs1	1.1	-6.7	-5.6	.	-3.8	5.6
CCC(=O)N(C)C[C@@H]1Oc2ncc(Br)cc2C(=O)N([C@@H](C)CO)C[C@H]1C	.	-0.5	.	.	.	.
CCCc1nnc(NC(=S)Nc2ccccc2)s1	77.0*	1.4	-11.2	-0.6	-3.9	11.2
S=c1[nH]nc(-c2ccccc2)n1CC1CCCO1 (configuration not stated)	-5.2	13.3	9.2	3.06*	0.4	-9.2
COc1ccccc1C(=O)Nc1ccc(Oc2nnc(-c3ccc(C)cc3)c3ccccc23)cc1	-4.4	-0.3	-83.7	-0.06	-5.0	83.7*
CCOC(=O)c1c(C)[nH]c(C(=O)N/N=C/c2ccc(OC)c(OC)c2)c1C	-1.3	-5.0	-34.2	.	1.0	34.2
CCOC(=O)c1ccc(Nc2nc(C)cc(C)c2C#N)cc1	-14.6	-6.0	-73.1	0.18	-0.8	73.1*
CCCC(C)C(=O)Nc1nc(C)c(-c2csc(Nc3cc(OC)ccc3OC)n2)s1 (configuration not stated)	1.6	-0.1	-93.0	-2.41	-7.5	93.0*
C=C(C)CSc1[nH]c(=O)cc(C)c1C#N	86.3*	0.9	12.0	0.43	-3.5	-12.0
CC1=Nc2ccccc2/C1=C/c1nc(-c2ccc(C)s2)oc1O	-5.1	-1.5	-102.6	1.35	-5.0	102.6*
Cc1ccc(NC(=S)Nc2cccc3cnccc23)cc1	37.7	-0.9	-9.5	-0.16	-3.8	9.5
SMILES	Calb FLC	m5-HT2A agonist	SR-BI uptake up	Ins promoter up	beta cell repl	SR-BI HDL uptake
CCCCCc1nnc(NC(=O)NS(=O)(=O)c2ccc(C)cc2)s1	-15.7	-2.8	11.0	.	-0.5	-11.0
Nc1c2c(nc3sc4c(c13)CCCCC4)CCCCC2	95.2*	-4.0	-4.9	-2.45	-5.3	4.9
COc1ccc(/C(C)=N/NC(=O)c2cccc(S(=O)(=O)N3CCCC3)c2)c(O)c1	4.7	2.6	-102.6	.	-6.5	102.6*
COc1cc2c(cc1NC(=O)c1cccc(F)c1)CCCC2	2.8	-1.3	-75.9	-0.02	0.0	75.9*
O=[N+]([O-])CC(c1ccccc1)c1c[nH]c2ccccc12 (configuration not stated)	0.4	-5.7	.	.	-4.2	.
CCOc1ccc(C(=O)Nc2ccc(N3CCCC3)cc2)cc1	5.9	1.0	-77.2	-0.04	-2.4	77.2*
O=C(CN1C(=O)CSc2ncccc21)NCCN1CCOCC1	-4.7	-5.9	5.2	0.59	-2.1	-5.2
C/C(=N/NC(N)=S)c1cc2ccc(O)cc2oc1=O	9.4	1.5	-84.3	0.53	-3.8	84.3*
CCOC(=O)Cn1c2ccc(F)cc2c2nc(C)sc21	42.9	0.6	-36.5	3.68*	-0.6	36.5
O=C(c1cc(-c2ccccc2)nc2ccccc12)N1CCN(c2ccccc2O)CC1	-0.1	2.6	-58.1	.	-6.5	58.1
CN(C)c1nc(N)nc(/C(C#N)=C/C2CC3C=CC2C3)n1 (configuration not stated)	-3.9	-0.6	-6.3	3.05*	-2.1	6.3
CCOC(=O)CCc1c(C)nc(-n2[nH]c(C)c(CCO)c2=O)[nH]c1=O	9.8	3.4	25.1	-0.31	1.7	-25.1
C=CCOC(=O)C(C#N)c1nc2ccccc2nc1N1CCN(c2ccccc2OC)CC1 (configuration not stated)	1.6	4.6	-81.8	-1.79	-0.2	81.8*
O=C(Nc1nc2ccccc2s1)c1cc(-c2ccco2)nc2ccccc12	-2.1	2.1	-15.6	-0.09	-0.8	15.6
Cc1ccccc1N1CCN(C2CCCN(C(=O)c3noc4c3CCCC4)C2)CC1 (configuration not stated)	-15.8	-9.4	-82.8	.	-1.5	82.8*
COC(=O)N/N=C/c1cc(Cl)cc(Cl)c1OCc1ccc(F)cc1	1.1	0.1	-83.6	-0.24	0.0	83.6*
CCOC(=O)Cc1csc(NC(=O)COc2ccc(N(C)S(=O)(=O)c3ccc(C)cc3)cc2)n1	23.9	-1.2	-72.2	0.11	-2.7	?
Cc1c(CCOC(=O)C23CC4CC(CC(C)(C4)C2)C3)sc[n+]1Cc1ccccc1	100.7*	-7.9	9.1	-1.09	-5.5	-9.1
CC(=O)c1ccc(-c2c(C)cc3oc(=O)cc(-c4ccccc4)c3c2C)cc1	.	2.3	-55.7	.	.	55.7
CCCCn1c(N)c(N(CCOC)C(=O)CSc2nnc(-c3ccc(F)cc3)n2N)c(=O)[nH]c1=O	-2.2	-1.4	14.6	.	-3.7	-14.6
O=C(Nc1ccccc1)OCN1C(=O)c2ccccc2C1=O	68.8*	1.6	-9.9	-0.06	-4.5	9.9
O=C1/C(=C/c2cccnc2)SC(=S)N1C1CCS(=O)(=O)C1 (configuration not stated)	65.0	3.6	13.2	-0.26	-1.1	-13.2
CCOC(=O)c1ccc2c(c1)n(CC)c(/C=C/N(C)c1ccccc1)[n+]2CC	-9.0	2.0	-1.2	?	-4.6	1.2
